Results taken from ChEMBL document CHEMBL1125316, “New hydroxyethylamine HIV protease inhibitors that suppress viral replication” (J Med Chem, 1992).
In brackets after ≈: the same amount, converted by molar mass. Activity calls are given as the source filed them. The rule behind the calls is not given here. Starred links: 1 amine or outer side, 2 acyl side, 3 side chain; linkers in the order of their positions; H or OH if unused. Non-standard residues stand in square brackets, D forms with d. Residues, ends and D or L forms follow the SMILES beside them. ξ: configuration not given here. *: point of attachment. Pheψ(R-CH(OH)CH2N)Pro = O=C([C@@H]1CCCN1C[C@@H](O)[C@H](Cc1ccccc1)N[*:1])[*:2]; Pheψ(R-CHOHCH2N)ξPro = O=C(C1CCCN1C[C@@H](O)[C@H](Cc1ccccc1)N[*:1])[*:2]; Phe(3-Ph) = N[C@@H](Cc1cccc(-c2ccccc2)c1)C(=O)O; Bip = N[C@@H](Cc1ccc(-c2ccccc2)cc1)C(=O)O; 2Nal = N[C@@H](Cc1ccc2ccccc2c1)C(=O)O; hPhe = N[C@@H](CCc1ccccc1)C(=O)O; Boc = CC(C)(C)OC(=O)*

How the values were obtained:
[1] = target: Human immunodeficiency virus type 1 protease (Human immunodeficiency virus 1, UniProt Q72874); assay: Binding affinity to HIV protease
Method in brief: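 Continuous fluorometric assay of HIV protease (6.2 nM enzyme) at pH 6.4 with substrate AntThrIleNlePhe(p-NO2)GlnArgNH2. Ki derived assuming pure competitive tight-binding inhibition, by nonlinear least-squares fit to Morrison's tight-binding equation.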

[2] = system: CCRF-CEM; assay: Compound was evaluated for the inhibition of HIV infected CEM cells.; type: functional, Homo sapiens
Method in brief: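 CEM (CD4+ lymphocyte line) cultures infected with HTLV-IIIb at MOI 0.1. Compound added 1 h before inoculation; peptides re-dosed days 2 and 5 post-infection. Virus-induced CPE quantitated at day 7 by formazan dye. Controls were untreated, infected and compound-only cells. EC50 for 50% CPE inhibition by linear regression. AZT positive control.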

[3] = system: Simian immunodeficiency virus; assay: Compound was evaluated for the inhibition of SIV induced syncytia formation; type: functional, organism-based
Method in brief: (§1)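 CEM×174 cells pretreated 30 min with serial 2-fold inhibitor dilutions, then infected with cell-free SIVmac251. Fresh inhibitor added at 48 h. CPE scored as multinucleated giant cell appearance after 7-day incubation. IC50 is the concentration giving 50% CPE inhibition versus infected controls. AZT positive control.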

[4] = system: Simian immunodeficiency virus; assay: Compound was evaluated at highest concentration (>10 syncytia formation; NA = not active; type: functional, organism-based; method in brief: as §1
[5] = system: CCRF-CEM; assay: Compound was evaluated at highest concentration (>10 uM) for the inhibition of HIV infected CEM cells; NA = not active; type: functional, cell-based; conditions: Homo sapiens
Method in brief: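 CEM (CD4+ lymphocyte) cells infected with HTLV-IIIb at MOI 0.1; compound added 1 h before inoculation, with extra doses on days 2 and 5 for metabolically unstable compounds such as peptides. Virus-induced CPE read at day 7 by formazan dye.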

## CC[C@H](C)[C@H](NC(=O)C1CCCN1C[C@@H](O)[C@H](Cc1ccccc1)NC(=O)[C@H](CC(N)=O)NC(=O)OC(C)(C)C)C(=O)N[C@H](C(=O)OC)C(C)C (stereo partly drawn)
[1]
  Ki: 440 nM

## CC[C@H](C)[C@H](NC(=O)C1CCCN1C[C@@H](O)[C@H](Cc1ccccc1)NC(=O)[C@H](CC(N)=O)NC(=O)[C@H](Cc1c(I)cc(O)cc1I)NC(=O)OC(C)(C)C)C(=O)N[C@H](C(=O)OC)C(C)C (stereo partly drawn)
[1]
  Ki: 131 nM

## CC[C@H](C)[C@H](NC(=O)C1CCCN1C[C@@H](O)[C@H](Cc1ccccc1)NC(=O)[C@H](CC(N)=O)NC(=O)c1ccc2ccccc2n1)C(=O)N[C@H](C(=O)OC)C(C)C (stereo partly drawn)
[1]
  Ki: 2.5 nM

## CC[C@H](C)[C@H](NC(=O)C1CCCN1C[C@@H](O)[C@H](Cc1ccccc1)NC(=O)[C@H](CC(N)=O)NC(=O)[C@H](CC(C)C)NC(=O)[C@H](CO)NC(C)=O)C(=O)N[C@@H](Cc1c[nH]c2ccccc12)C(=O)OC (stereo partly drawn) (Ac-SLN[Pheψ(R-CHOHCH2N)ξPro]IW-OMe)
[1]
  Ki: 3.6 nM

## CC[C@H](C)[C@H](NC(=O)C1CCCN1C[C@@H](O)[C@H](Cc1ccccc1)NC(=O)[C@H](CC(N)=O)NC(=O)[C@H](CCc1ccccc1)NC(=O)OC(C)(C)C)C(=O)N[C@H](C(=O)OC)C(C)C (stereo partly drawn) (Boc-[hPhe]N[Pheψ(R-CHOHCH2N)ξPro]IV-OMe)
[1]
  Ki: 20 nM

## CC[C@H](C)[C@H](NC(=O)C1CCCN1C[C@@H](O)[C@H](Cc1ccccc1)NC(=O)[C@H](CC(N)=O)NC(=O)[C@H](CC(C)C)NC(=O)[C@H](CO)NC(C)=O)C(=O)N[C@@H](Cc1ccc2ccccc2c1)C(=O)OC (stereo partly drawn) (Ac-SLN[Pheψ(R-CHOHCH2N)ξPro]I[2Nal]-OMe)
[1]
  Ki: 5.1 nM

## CC[C@H](C)[C@H](NC(=O)C1CCCN1C[C@@H](O)[C@H](Cc1ccccc1)NC(=O)[C@H](CC(N)=O)NC(=O)[C@H](CC(C)C)NC(=O)[C@H](CO)NC(C)=O)C(=O)N[C@@H](CCc1ccccc1)C(=O)OC (stereo partly drawn) (Ac-SLN[Pheψ(R-CHOHCH2N)ξPro]I[hPhe]-OMe)
[1]
  Ki: 1.26 nM

## CC[C@H](C)[C@H](NC(=O)C1CCCN1C[C@@H](O)[C@H](Cc1ccccc1)NC(=O)[C@H](CC(N)=O)NC(=O)OCc1ccccc1)C(=O)NCCc1ccccn1 (stereo partly drawn)
[1]
  Ki: 71 nM

## CC[C@H](C)[C@H](NC(=O)C1CCCN1C[C@@H](O)[C@H](Cc1ccccc1)NC(=O)[C@H](CC(N)=O)NC(=O)[C@H](Cc1ccc2ccccc2c1)NC(=O)OC(C)(C)C)C(=O)N[C@H](C(=O)OC)C(C)C (stereo partly drawn) (Boc-[2Nal]N[Pheψ(R-CHOHCH2N)ξPro]IV-OMe)
[1]
  Ki: 7.8 nM

## CC[C@H](C)[C@H](NC(=O)[C@@H]1CCCN1C[C@@H](O)[C@H](Cc1ccccc1)NC(=O)[C@H](CC(N)=O)NC(=O)[C@H](CC(C)C)NC(=O)[C@H](CO)NC(C)=O)C(=O)N[C@H](C(=O)OC)C(C)C (Ac-SLN[Pheψ(R-CH(OH)CH2N)Pro]IV-OMe)
[1]
  Ki: 0.24 nM

## CC[C@H](C)[C@H](NC(=O)C1CCCN1C[C@@H](O)[C@H](Cc1ccccc1)NC(=O)[C@H](CC(N)=O)NC(=O)c1ccc2ccccc2n1)C(=O)N[C@@H](Cc1ccccc1)C(=O)OC (stereo partly drawn)
[1]
  Ki: 0.4 nM

## CC[C@H](C)[C@H](NC(=O)C1CCCN1C[C@@H](O)[C@H](Cc1ccccc1)NC(=O)[C@H](CC(N)=O)NC(=O)[C@H](Cc1ccc(-c2ccccc2)cc1)NC(=O)OC(C)(C)C)C(=O)N[C@H](C(=O)OC)C(C)C (stereo partly drawn) (Boc-[Bip]N[Pheψ(R-CHOHCH2N)ξPro]IV-OMe)
[1]
  Ki: 14 nM

## CC[C@H](C)[C@H](NC(=O)C1CCCN1C[C@@H](O)[C@H](Cc1ccccc1)NC(=O)[C@H](CC(N)=O)NC(=O)c1ccc2ccccc2n1)C(=O)NCCc1ccccn1 (stereo partly drawn)
[2]
  EC50: 0.19 µg/mL (≈ 0.248 µM)
[1]
  Ki: 13 nM
[3]
  IC50: 4000 nM

## CC[C@H](C)[C@H](NC(=O)C1CCCN1C[C@@H](O)[C@H](Cc1ccccc1)NC(=O)[C@H](CC(N)=O)NC(=O)c1ccc2ccccc2n1)C(=O)N[C@@H](Cc1ccc2ccccc2c1)C(=O)OC (stereo partly drawn)
[1]
  Ki: 0.5 nM

## CC[C@H](C)[C@H](NC(=O)C1CCCN1C[C@@H](O)[C@H](Cc1ccccc1)NC(=O)[C@H](CC(N)=O)NC(=O)[C@H](CC(C)C)NC(=O)[C@H](CO)NC(C)=O)C(=O)N[C@@H](Cc1ccccc1)C(=O)OC (stereo partly drawn) (Ac-SLN[Pheψ(R-CHOHCH2N)ξPro]IF-OMe)
[1]
  Ki: 0.67 nM

## CC[C@H](C)[C@H](NC(=O)C1CCCN1C[C@@H](O)[C@H](Cc1ccccc1)NC(=O)[C@H](CC(N)=O)NC(=O)OCc1ccccc1)C(=O)N[C@@H](Cc1ccccc1)C(=O)OC (stereo partly drawn)
[2]
  EC50: 0.6 µg/mL (≈ 0.749 µM)
[1]
  Ki: 1.7 nM
[3]
  IC50: 8000 nM

## CC[C@H](C)[C@H](NC(=O)C1CCCN1C[C@@H](O)[C@H](Cc1ccccc1)NC(=O)[C@H](CC(N)=O)NC(=O)[C@H](CC(C)C)NC(=O)[C@H](CO)NC(C)=O)C(=O)N[C@H](C(=O)OC)C(C)C (stereo partly drawn) (Ac-SLN[Pheψ(R-CHOHCH2N)ξPro]IV-OMe)
[1]
  Ki: 0.6 nM
[4]
  IC50: Not Active
[5]
  Inhibition: inactive

## CC[C@H](C)[C@H](NC(=O)C1CCCN1C[C@@H](O)[C@H](Cc1ccccc1)NC(=O)[C@H](CC(N)=O)NC(=O)[C@H](CC(C)C)NC(C)=O)C(=O)N[C@H](C(=O)OC)C(C)C (stereo partly drawn) (Ac-LN[Pheψ(R-CHOHCH2N)ξPro]IV-OMe)
[1]
  Ki: 4 nM

## CC[C@H](C)[C@H](NC(=O)[C@@H]1CCCN1C[C@@H](O)[C@H](Cc1ccccc1)NC(=O)[C@H](CC(N)=O)NC(=O)c1ccc2ccccc2n1)C(=O)N[C@@H](Cc1ccccc1)C(=O)OC
[1]
  Ki: 0.1 nM

## CC[C@H](C)[C@H](NC(=O)C1CCCN1C[C@@H](O)[C@H](Cc1ccccc1)NC(=O)[C@H](CC(N)=O)NC(=O)c1ccc2ccccc2n1)C(=O)N[C@@H](Cc1ccccc1)C(=O)NC (stereo partly drawn)
[2]
  EC50: 0.13 µg/mL (≈ 0.158 µM)
[1]
  Ki: 0.8 nM
[3]
  IC50: 4000 nM

## CC[C@H](C)[C@H](NC(=O)C1CCCN1C[C@@H](O)[C@H](Cc1ccccc1)NC(=O)[C@H](CC(N)=O)NC(=O)OCc1ccccc1)C(=O)N[C@@H](Cc1ccc2ccccc2c1)C(=O)OC (stereo partly drawn)
[1]
  Ki: 1.9 nM

## CC[C@H](C)[C@H](NC(=O)C1CCCN1C[C@@H](O)[C@H](Cc1ccccc1)NC(=O)[C@H](CC(N)=O)NC(=O)OCc1ccccc1)C(=O)N[C@H](C(=O)OC)C(C)C (stereo partly drawn)
[1]
  Ki: 9.7 nM

## CC[C@H](C)[C@H](NC(=O)C1CCCN1C[C@@H](O)[C@H](Cc1ccccc1)NC(=O)[C@H](CC(N)=O)NC(=O)[C@H](Cc1cccc(-c2ccccc2)c1)NC(=O)OC(C)(C)C)C(=O)N[C@H](C(=O)OC)C(C)C (stereo partly drawn) (Boc-[Phe(3-Ph)]N[Pheψ(R-CHOHCH2N)ξPro]IV-OMe)
[1]
  Ki: 6.8 nM

## CC[C@H](C)[C@H](NC(=O)C1CCCN1C[C@@H](O)[C@H](Cc1ccccc1)NC(=O)[C@H](CC(N)=O)NC(=O)[C@H](CC(C)C)NC(=O)OC(C)(C)C)C(=O)N[C@H](C(=O)OC)C(C)C (stereo partly drawn) (Boc-LN[Pheψ(R-CHOHCH2N)ξPro]IV-OMe)
[1]
  Ki: 66 nM

## CC[C@H](C)[C@H](NC(=O)C1CCCN1C[C@@H](O)[C@H](Cc1ccccc1)NC(=O)[C@H](CC(N)=O)NC(=O)OCc1ccccc1)C(=O)N[C@@H](Cc1ccccc1)C(=O)NC (stereo partly drawn)
[2]
  EC50: 0.3 µg/mL (≈ 0.375 µM)
[1]
  Ki: 1.5 nM
[3]
  IC50: 4000 nM

## CC[C@H](C)[C@H](NC(=O)[C@@H]1CCCN1C[C@@H](O)[C@H](Cc1ccccc1)NC(=O)[C@H](CC(N)=O)NC(=O)OCc1ccccc1)C(=O)N[C@@H](Cc1ccccc1)C(=O)OC
[2]
  EC50: 0.31 µg/mL (≈ 0.387 µM)
[1]
  Ki: 1 nM
[3]
  IC50: 4000 nM
